From ChEMBL document CHEMBL3232813, “The identification, analysis and structure-based development of novel inhibitors of 6-hydroxymethyl-7,8-dihydropterin pyrophosphokinase” (Bioorg Med Chem, 2014)
Calls of active or inactive are those of the source. The calls are words filed in the database; no cut-off is given here.

Legend:
[1] = molecular target: T1, 2-amino-4-hydroxy-6-hydroxymethyldihydropteridine pyrophosphokinase (Escherichia coli (strain K12)) (UniProt P26281); experiment: Inhibition of GST-tagged Escherichia coli HPPK expressed in Escherichia coli using 6-hydroxymethyl-7,8-dihydropterin hydrochloride as substrate at 250 uM after 20 mins by luminescence assay
T1 sequence (whole entry): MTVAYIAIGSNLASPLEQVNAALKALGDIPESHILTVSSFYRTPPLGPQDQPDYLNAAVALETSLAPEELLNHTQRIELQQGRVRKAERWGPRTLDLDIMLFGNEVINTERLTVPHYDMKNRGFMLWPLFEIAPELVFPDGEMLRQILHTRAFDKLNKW
Method in brief: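 GST tag cleaved from E. coli HPPK; 5 ng enzyme used. Reaction contained 0.75 µM dihydropterin substrate, 0.75 µM ATP, 100 mM Tris-HCl pH 8.5, 10 mM MgCl2, 10 mM BME, 0.01% Tween 20, 0.01% BSA and 5% DMSO. Compound present at 250 µM. Ran 20 min at 23 °C. Unconsumed ATP read by Kinase-Glo luminescence and reported as % inhibition.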

[2] = molecular target: T1, 2-amino-4-hydroxy-6-hydroxymethyldihydropteridine pyrophosphokinase (Escherichia coli (strain K12)); experiment: Binding affinity to GST-tagged Escherichia coli HPPK expressed in Escherichia coli by SPR assay in absence of AMP-CPP
Method in brief: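 Thrombin-cleaved EcHPPK (GST removed), minimally biotinylated and captured (~3000–3700 RU) on a neutravidin chip. SPR at 20 °C, no AMPCPP, in 20 mM Tris pH 8.5, 100 mM NaCl, 10 mM MgCl2, 1 mM TCEP, 0.005% Tween20, 10% glycerol, 5% DMSO. Compounds run as 3-fold dilution series. Data double-referenced, solvent-corrected, fitted to a 1:1 model for K_D.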

[3] = molecular target: T2, 2-amino-4-hydroxy-6-hydroxymethyldihydropteridine pyrophosphokinase (Escherichia coli (strain K12), UniProt P26281); experiment: Binding affinity to GST-tagged Escherichia coli HPPK expressed in Escherichia coli by SPR assay based alternative equilibrium affinity method in presence of AMP-CPP
T2 sequence (P26281 whole entry): T1 sequence (whole entry)
Method in brief: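 E. coli HPPK expressed as a GST fusion, with the tag removed by thrombin. Minimally biotinylated and captured on a neutravidin chip. SPR run at 20 °C in 20 mM Tris pH 8.5, 100 mM NaCl, 10 mM MgCl2, 1 mM TCEP, 10% glycerol, 5% DMSO, with 2 µM AMPCPP. Compounds injected as a 3-fold series from 100 µM at 80 µL/min. Data double-referenced and fitted to a 1:1 model.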

[4] = molecular target: T2, 2-amino-4-hydroxy-6-hydroxymethyldihydropteridine pyrophosphokinase; experiment: Inhibition of GST-tagged Escherichia coli HPPK expressed in Escherichia coli using 6-hydroxymethyl-7,8-dihydropterin hydrochloride as substrate after 20 mins by luminescence assay
Method in brief: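 GST tag cleaved from E. coli HPPK; 5 ng enzyme used. Reaction contained 0.75 µM dihydropterin substrate, 0.75 µM ATP, 100 mM Tris-HCl pH 8.5, 10 mM MgCl2, 10 mM BME, 0.01% Tween 20, 0.01% BSA and 5% DMSO. Ran 20 min at 23 °C. Remaining ATP read by Kinase-Glo luminescence.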

[5] = molecular target: T1, 2-amino-4-hydroxy-6-hydroxymethyldihydropteridine pyrophosphokinase (Escherichia coli (strain K12)); experiment: Binding affinity to GST-tagged Escherichia coli HPPK expressed in Escherichia coli by ITC method

Compound	inhibition [1]	Activity [2]	Kd [3]	IC50 [4]	Activity [5]
N#Cc1ccc(CSc2nc3nc(N)[nH]c(=O)c3[nH]2)cc1	53%	inactive	29 µM	254 µM	
Nc1nc2nc(SCC(=O)c3ccc(F)cc3)[nH]c2c(=O)[nH]1	73%		11.2 µM	79 µM	
N#Cc1ccc(C(=O)CSc2nc3nc(N)[nH]c(=O)c3[nH]2)cc1	68%		39 µM	88 µM	
Nc1nc(O)nc2nc[nH]c12 [ISOGUANINE]			7.5 µM		
Nc1nc2[nH]cnc2c(=O)[nH]1	48%				
Nc1nc2[nH]cnc2c(=S)[nH]1	51%				
Cc1ccccc1C(=O)CSc1nc2nc(N)[nH]c(=O)c2[nH]1	48%		18.9 µM	243 µM	
Nc1nc2nc(SCCN3CCOCC3)[nH]c2c(=O)[nH]1	7%				
NC1N=C(O)c2nc(CO)cnc2N1 (centres undefined)					Active
COc1ccccc1C(=O)CSc1nc2nc(N)[nH]c(=O)c2[nH]1	12%				
CC(Sc1nc2nc(N)[nH]c(=O)c2[nH]1)C(=O)c1ccccc1 (centres undefined)	10%				
Cc1nc2c(=O)[nH]c(N)nc2[nH]1			18 µM		
Cc1cccc(C(=O)CSc2nc3nc(N)[nH]c(=O)c3[nH]2)c1	77%		5.9 µM	51 µM	
Nc1nc2nc(SCC(=O)c3ccccc3)[nH]c2c(=O)[nH]1	75%	inactive	9.7 µM	139 µM	
Nc1nc2nc[nH]c2c(=O)[nH]1 [GUANINE]			38 µM		
Cc1ccc(C(=O)C(C)Sc2nc3nc(N)[nH]c(=O)c3[nH]2)cc1 (centres undefined)	13%				
Nc1nc2[nH]c(S)nc2c(=O)[nH]1	18%		> 100 µM		
Cc1ccc(C(=O)CSc2nc3nc(N)[nH]c(=O)c3[nH]2)cc1	80%		6.7 µM	64 µM	
Nc1nc(O)c2nc(SCC(=O)N3CCOCC3)[nH]c2n1	6%				
Nc1nc2nc(SCC(=O)c3ccc(OCCN4CCOCC4)cc3)[nH]c2c(=O)[nH]1	5%				
Nc1nc2nc(SC(=O)c3ccc(F)cc3)[nH]c2c(=O)[nH]1	16%				
Nc1nc2nc(SCC(=O)c3ccc(O)cc3)[nH]c2c(=O)[nH]1	77%		5.8 µM	82 µM	
COc1ccc(C(=O)CSc2nc3nc(N)[nH]c(=O)c3[nH]2)cc1	74%		14.5 µM	44 µM	
